Screening data (PubChem BioAssay)
Lung fibro prol = blocks proliferation of human lung fibroblasts; 1.1% of 85,000 active; viability, % at 10 µM; LL 47 human lung fibroblast viability, ATP luminescence; stronger effect = lower value; AID 719;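 active = viability at or below 50% in the single dose screen; inactive = viability above 50%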;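 note: compound exposure lasted 72 h before the ATP readout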
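test system = LL 47 human lung fibroblasts | amount = 1,150 fibroblasts seeded per well | medium = 15% FBS in IMEM | times = overnight cell rest, 72 h compound treatment at 37 °C | measured by = CellTiter-Glo luminescence measuring cellular ATP | read-out = viability percentage against median untreated-cell control | benchmarks = cell-only wells, no compound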
HUVEC inhibit = inhibitors of human endothelial cell proliferation; HUVEC proliferation, CellTiter-Glo luminescence, 72 h; stronger effect = lower value; viability, % at 10 µM (by protocol); 1.1% of 86,000 active; AID 648;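 active = viability at or below 30%; inactive = viability above 30%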
PTK2B oligo ant = Pyk2 (human) oligomerization antagonism | Q293 cells, Pyk2 FERM NanoBiT luminescence; stronger effect = lower value | z-score (the deposit names both 25 µM and 10 µM) | 0.83% of 99,000 active | AID 1347419;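 active = Z-score of -3 or lower, scaled per plate to the spread of control and sample wells; inactive = z-score above -3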;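 note: negative z-score means lost luminescence so less FERM oligomerization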
H69AR inhibit = blocks growth of human H69AR lung tumor cells; H69AR lung tumor viability, ATP luminescence, 72 h; stronger effect = lower value; viability, % at 10 µM; 6% of 85,000 active; AID 598;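 active = viability at or below 40%; inactive = viability above 40%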;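 note: multidrug resistant small cell line overexpressing MRP-1 efflux transporter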
MT1-MMP txn act = activates MT1-MMP transcription; HT1080 MT1-MMP promoter luciferase reporter, luminescence, overnight; stronger effect = higher value; activation factor at 10 µM; 0.16% of 86,000 active; AID 750;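 active = activation factor of at least 2 for MT1-MMP transcription at 10 µM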
Jurkat viability = reduces viability or proliferation of Jurkat cells; Jurkat E6.1 viability, ATP luminescence, 48 h; inhibition, % at 4 µM; 1.2% of 56,000 active; AID 463;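 active = inhibition above the mean inhibition of all tested compounds plus 3 SD, cut at about 28% in these data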
Of the large screens only hits and unclear results are named; the others gave an inactive call. Compounds with a hit are over-represented: about 5.9% of the library has one in this group of screens.

CCCN1C(=O)C(O)(CC(=O)c2ccc3c(c2)OCCO3)c2ccccc21 (centres undefined)	H69AR inhibit 17.4
CCOC(=O)c1cnc2ccc(C(=O)OC)cc2c1Nc1ccc2c(c1)OCCO2	none (no result: Lung fibro prol, HUVEC inhibit, H69AR inhibit, MT1-MMP txn act, Jurkat viability)
Cc1ccc(/C=N/Nc2ncc(Cl)cc2Cl)s1	Lung fibro prol 47 (no result: Jurkat viability)
CCCCN(CCCC)S(=O)(=O)c1ccc(C(=O)Nc2nnc(COC)o2)cc1	H69AR inhibit 27
N#CC1=C(N)Oc2cc(Nc3ccccc3)ccc2C1c1ccncc1 (centres undefined)	HUVEC inhibit 3.1, H69AR inhibit 14.2 (no result: Jurkat viability)
C#CCN1C(=O)C(O)(CC(=O)c2ccc3c(c2)OCCO3)c2ccccc21 (centres undefined)	H69AR inhibit 34.5 (no result: PTK2B oligo ant)
CCOC(=O)c1c(NC(=O)C2CCCO2)sc(C(=O)OC(C)(C)C)c1C (centres undefined)	H69AR inhibit 10 (no result: Jurkat viability)
Cc1cc(C)nc(NC(=O)c2ccc(Cl)c(Cl)c2)n1	none (no result: Jurkat viability)
Cc1ccnc2ccc(-c3nc4ccccc4o3)cc12	HUVEC inhibit 30
CC(C)C(=O)N1CCN(c2ccc(NC(=O)c3ccc4c(c3)OCCO4)cc2Cl)CC1	Lung fibro prol 19.4, HUVEC inhibit 3.2, PTK2B oligo ant -3.56, H69AR inhibit 6.2 (no result: Jurkat viability)
Cc1nc(N2CCOCC2)c2cc(-c3ccccc3)sc2n1	none
Cc1nc2cc(S(=O)(=O)N(C)C)ccc2n1-c1ccccc1	none
O=c1c2c3c(sc2n2c(=S)[nH]nc2n1Cc1ccccc1)CN(Cc1ccccc1)CC3	none (no result: PTK2B oligo ant, Jurkat viability)
COc1ccc(C2CC(=O)c3c(ccc4ccccc34)N2)cc1OC (centres undefined)	none (no result: Lung fibro prol, HUVEC inhibit, H69AR inhibit, MT1-MMP txn act, Jurkat viability)
CCCCCCn1c(N2CCN(c3ccccc3)CC2)nc2c1c(=O)n(C)c(=O)n2C	HUVEC inhibit 23
COC(=O)c1cc2nc(-c3ccccc3)cc(C)n2n1	none
COC(=O)/C=C1\C(=O)N(c2nc3ccccc3s2)C(=S)N1c1ccc(F)cc1	Lung fibro prol 50 (no result: Jurkat viability)
CCCC[C@@H]1C[C@H]1C(NC(=O)c1ccco1)c1ccc(Cl)cc1 (some centres undefined)	none (no result: Lung fibro prol, HUVEC inhibit, PTK2B oligo ant, H69AR inhibit, Jurkat viability)
COC(=O)CS(=O)(=O)c1nnc([C@H](Cc2ccccc2)NC(=O)OC(C)(C)C)o1	Lung fibro prol 0.9, H69AR inhibit 0.3
Cc1ccc(-n2cnc3cc(NCc4cccs4)ccc32)cc1	none (no result: Jurkat viability)
c1ccc(-c2nc3nc4ccccc4nc3n2Cc2ccco2)cc1	none
Cn1c(=O)c2c(nc(NCc3ccc4c(c3)OCO4)n2Cc2ccccc2)n(C)c1=O	H69AR inhibit 29 (no result: Jurkat viability)
CC(C)C(=O)c1cn(CC(=O)N2CCCc3ccccc32)c2ccccc12	H69AR inhibit 35.7 (no result: Jurkat viability)
O=C1CC(N2CCN(c3nc4ccccc4s3)CC2)C(=O)N1c1ccc(F)cc1 (centres undefined)	none
COc1ccc2oc(=O)c(C(=O)N3CCN(C45CC6CC(CC(C6)C4)C5)CC3)cc2c1	none (no result: PTK2B oligo ant)
N#Cc1ccccc1Sc1ccccc1C(=O)OCc1nnc(-c2ccccc2)o1	PTK2B oligo ant -3.7
CC(C)(C)c1ccc(-c2nc(C#N)c(NCc3ccncc3)o2)cc1	MT1-MMP txn act 2
CCCN(Cc1cc2ccc(C)cc2[nH]c1=O)S(=O)(=O)c1ccccc1	none (no result: Jurkat viability)
Cn1c(-c2ccc[nH]c2=O)nc2cc(Cl)ccc21	none (no result: Lung fibro prol, HUVEC inhibit, H69AR inhibit, MT1-MMP txn act, Jurkat viability)
O=S(=O)(c1ccc(F)cc1)n1ccc(-c2cccc(OCc3ccc(Cl)cc3Cl)c2)n1	none (no result: Lung fibro prol, HUVEC inhibit, H69AR inhibit, MT1-MMP txn act, Jurkat viability)
Cn1c(=O)c2ncn(CC(=O)Nc3ccc4oc(-c5cccc6ccccc56)nc4c3)c2n(C)c1=O	HUVEC inhibit 27 (no result: PTK2B oligo ant)
O=C(Oc1cc(-c2ccccc2)no1)c1ccc(Cl)cc1	none (no result: Jurkat viability)
Cc1ccc(/C=C/C2=Cc3c(sc(NC(=O)CSc4n[nH]c(N)n4)c3C#N)C(C)(C)C2)o1	H69AR inhibit 28.5 (no result: PTK2B oligo ant)
Cn1c(-c2ccc3c(c2)OCO3)cnc1NCc1ccccc1	H69AR inhibit 24
CCOC(=O)CC(=O)CSCC(=O)Nc1ccc(C)cc1	none (no result: H69AR inhibit)
Cc1ccc(NN2C(=O)C=C(c3ccc(Cl)cc3)C2=O)cc1	H69AR inhibit 2.3 (no result: Jurkat viability)
COCCCNc1ncnc2sc3c(c12)CCC(C)C3 (centres undefined)	H69AR inhibit 39 (no result: Jurkat viability)
Cc1cc(Oc2ccccc2)nc2ccc(O)cc12	none (no result: Lung fibro prol, HUVEC inhibit, PTK2B oligo ant, H69AR inhibit, MT1-MMP txn act)
Cc1ccc(C)c(N2CCN(C(=O)c3cc(S(=O)(=O)N4CCOCC4)ccc3F)CC2)c1	none (no result: PTK2B oligo ant)
CN1C(=O)N(S(=O)(=O)c2ccc(F)c(F)c2F)C(=O)C1(C)C	none
CCOc1ccc(OCCSc2nnnn2-c2ccccc2)cc1	PTK2B oligo ant -4.1 (no result: Jurkat viability)
CN1CCN(c2nc3ccccc3nc2C(C#N)C(=O)OC2CCCCC2)CC1 (centres undefined)	HUVEC inhibit 3.7, H69AR inhibit 19
CC(=O)Nc1ccccc1-c1nc2ccc(C(=O)N3CCN(c4cccc(C)c4)C(C)C3)cc2[nH]c1=O (centres undefined)	none (no result: PTK2B oligo ant, MT1-MMP txn act, Jurkat viability)
COc1nc(OC)nc(N2CCC(C(=O)NCC3CCCCC3)CC2)n1	H69AR inhibit 31
O=C(Oc1ccc(Cl)c2cccnc12)N1CCOCC1	none (no result: Lung fibro prol, HUVEC inhibit, H69AR inhibit)
CCCn1c(NC(=O)c2ccc(Cl)c(S(=O)(=O)N3CCCC3)c2)nc2ccccc21	H69AR inhibit 10.0
Cc1cccc(CS(=O)(=O)c2nnc([C@H](Cc3ccccc3)NC(=O)OC(C)(C)C)o2)c1	H69AR inhibit 0.5 (no result: Jurkat viability)
COc1ccc(S(=O)(=O)N(CCN2CCOCC2)Cc2cc(OC)ccc2OC)cc1	none
